In ChEMBL document CHEMBL1649436, “Antiviral activity of MK-4965, a novel nonnucleoside reverse transcriptase inhibitor” (Antimicrob Agents Chemother, 2009):

Assays:
Type in all cases: functional
[1] = tested on: Human immunodeficiency virus 1; test: Antiviral activity against HIV1 clade G harboring mutant reverse transcriptase relative to HIV1 CNDO with wild type reverse transcriptase
[2] = tested on: Human immunodeficiency virus 1; test: Antiviral activity against HIV1 clade A harboring mutant reverse transcriptase relative to HIV1 CNDO with wild type reverse transcriptase
[3] = tested on: Human immunodeficiency virus 1; test: Antiviral activity against HIV1 clade F1 harboring mutant reverse transcriptase relative to HIV1 CNDO with wild type reverse transcriptase
[4] = tested on: Human immunodeficiency virus 1; test: Antiviral activity against HIV1 isolate R8 harboring reverse transcriptase K103N mutant infected in human MT4 cells assessed as inhibition of viral replication after 72 hrs in presence of 50% human serum; details: Human immunodeficiency virus 1, isolate R8, MT4, 72 h
Method in brief: (§1)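 Multiple-cycle assay: MT-4 cells (2.5 × 10^5) infected with R8-based virus at low MOI, no inhibitor, 24 h at 37°C, 5% CO2; washed, reseeded at 5 × 10^4 cells in RPMI 1640 with 10% FBS or 50% type AB human serum; threefold serial dilutions from 833 nM to 0.32 nM; 72 h; p24 in medium by AlphaScreen; EC95 = lowest concentration giving ≥95% p24 reduction versus untreated.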

[5] = tested on: Human immunodeficiency virus 1; test: Antiviral activity against HIV1 isolate R8 harboring wild type reverse transcriptase infected in human MT4 cells assessed as inhibition of viral replication after 72 hrs in presence of 10% FBS; details: Human immunodeficiency virus 1, isolate R8, MT4, 72 h; method in brief: as §1
[6] = tested on: Human immunodeficiency virus 1; test: Antiviral activity against HIV1 clade D harboring mutant reverse transcriptase relative to HIV1 CNDO with wild type reverse transcriptase
[7] = tested on: Human immunodeficiency virus 1; test: Antiviral activity against NRTI-, PI-resistant HIV1 harboring mutant reverse transcriptase relative to HIV1 CNDO with wild type reverse transcriptase
Method in brief: (§2)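 Single-cycle PhenoScreen assay run by Monogram Biosciences, using viruses carrying RT sequences from clinical isolates, subtypes/CRFs or PI/NRTI-resistant clade B viruses; nine serial drug concentrations; activity expressed relative to drug-sensitive reference strain CNDO (protease and RT from NL4-3), with multidrug-resistant MDRC4 as assay-performance control.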

[8] = tested on: Human immunodeficiency virus 1; test: Antiviral activity against PI-resistant HIV1 harboring mutant reverse transcriptase relative to HIV1 CNDO with wild type reverse transcriptase; method in brief: as §2
[9] = tested on: Human immunodeficiency virus 1; test: Antiviral activity against HIV1 isolate R8 harboring reverse transcriptase Y181C mutant infected in human MT4 cells assessed as inhibition of viral replication after 72 hrs in presence of 50% human serum; details: Human immunodeficiency virus 1, isolate R8, MT4, 72 h; method in brief: as §1
[10] = tested on: Human immunodeficiency virus 1; test: Antiviral activity against HIV1 clade C harboring mutant reverse transcriptase relative to HIV1 CNDO with wild type reverse transcriptase
[11] = tested on: Human immunodeficiency virus 1; test: Antiviral activity against HIV1 CRF01_AE harboring mutant reverse transcriptase relative to HIV1 CNDO with wild type reverse transcriptase; method in brief: as §2
[12] = tested on: Human immunodeficiency virus 1; test: Antiviral activity against HIV1 isolate R8 harboring reverse transcriptase Y181C mutant infected in human MT4 cells assessed as inhibition of viral replication after 72 hrs in presence of 10% FBS; details: Human immunodeficiency virus 1, isolate R8, MT4, 72 h; method in brief: as §1
[13] = tested on: Human immunodeficiency virus 1; test: Antiviral activity against HIV1 CRF02_AG harboring mutant reverse transcriptase relative to HIV1 CNDO with wild type reverse transcriptase; method in brief: as §2
[14] = tested on: Human immunodeficiency virus 1; test: Antiviral activity against HIV1 clade H harboring mutant reverse transcriptase relative to HIV1 CNDO with wild type reverse transcriptase
[15] = tested on: Human immunodeficiency virus 1; test: Antiviral activity against HIV1 CRF17_BF harboring mutant reverse transcriptase relative to HIV1 CNDO with wild type reverse transcriptase; method in brief: as §2
[16] = tested on: Human immunodeficiency virus 1; test: Antiviral activity against HIV1 clade B harboring mutant reverse transcriptase relative to HIV1 CNDO with wild type reverse transcriptase
[17] = tested on: Human immunodeficiency virus 1; test: Antiviral activity against HIV1 isolate R8 harboring reverse transcriptase K103N and Y181C mutant infected in human MT4 cells assessed as inhibition of viral replication after 72 hrs in presence of 50% human serum; details: Human immunodeficiency virus 1, isolate R8, MT4, 72 h; method in brief: as §1
[18] = tested on: Human immunodeficiency virus 1; test: Antiviral activity against HIV1 isolate R8 harboring reverse transcriptase K103N and Y181C mutant infected in human MT4 cells assessed as inhibition of viral replication after 72 hrs in presence of 10% FBS; details: Human immunodeficiency virus 1, isolate R8, MT4, 72 h; method in brief: as §1
[19] = tested on: Human immunodeficiency virus 1; test: Antiviral activity against NRTI-resistant HIV1 harboring mutant reverse transcriptase relative to HIV1 CNDO with wild type reverse transcriptase; method in brief: as §2
[20] = tested on: Human immunodeficiency virus 1; test: Antiviral activity against HIV1 isolate R8 harboring wild type reverse transcriptase infected in human MT4 cells assessed as inhibition of viral replication after 72 hrs in presence of 50% human serum; details: Human immunodeficiency virus 1, isolate R8, MT4, 72 h; method in brief: as §1
[21] = tested on: Human immunodeficiency virus 1; test: Antiviral activity against HIV1 isolate R8 harboring reverse transcriptase K103N mutant infected in human MT4 cells assessed as inhibition of viral replication after 72 hrs in presence of 10% FBS; details: Human immunodeficiency virus 1, isolate R8, MT4, 72 h; method in brief: as §1

Cc1ccnc2c1NC(=O)c1cccnc1N2C1CC1 [NEVIRAPINE]
fold change (FC) [1]: 1.25
fold change (FC) [2]: 0.94
fold change (FC) [3]: 0.73
EC95 [4]: > 8 µM
EC95 [5]: 0.438 µM
fold change (FC) [6]: 0.35
fold change (FC) [7]: 0.32
fold change (FC) [8]: 1.05
EC95 [9]: > 8 µM
fold change (FC) [10]: 0.7
fold change (FC) [11]: 0.67
EC95 [12]: > 8 µM
fold change (FC) [13]: 0.4
fold change (FC) [14]: 0.13
fold change (FC) [15]: 0.83
fold change (FC) [16]: 1.25
EC95 [17]: > 8 µM
EC95 [18]: > 8 µM
fold change (FC) [19]: 0.49
EC95 [20]: 0.464 µM
EC95 [21]: > 8 µM
